Measurements: ChEMBL document CHEMBL1153025, “Triterpene glycosides from the underground parts of Caulophyllum thalictroides” (J Nat Prod, 2009)
≈ marks a conversion by molar mass, not a printed value.

tested on: HL-60; assay: Cytotoxicity against human HL60 cells up to 20 ug/ml after 72 hrs by MTT assay; type: functional, cell-based; details: not given
Method in brief: (§1)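 HL-60 (JCRB 0085) cells in RPMI 1640 with 10% FBS, L-glutamine, penicillin G and streptomycin, seeded at 4 × 10^4 cells/mL, preincubated 24 h at 37 °C in 5% CO2. Sample added in EtOH-H2O (1:1) to final 0.1-20 µg/mL; vehicle in controls. After 72 h, MTT 4 h, centrifuged, formazan dissolved in DMSO. Mean ± SEM of three experiments in triplicate.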

SMILES | Activity
CC1(C)CC[C@@]2(C(=O)O)C(=C3C=C[C@@H]4[C@@]5(C)CC[C@H](O[C@@H]6OC[C@H](O)[C@H](O)[C@H]6O)[C@@](C)(CO)[C@@H]5CC[C@@]4(C)[C@]3(C)C[C@H]2O)C1 | Not toxic
CC1(C)CC[C@]2(C(=O)O)[C@H](O)C[C@]3(C)C(=CC[C@@H]4[C@@]5(C)CC[C@H](O[C@@H]6OC[C@H](O)[C@H](O)[C@H]6O)[C@@](C)(C=O)[C@@H]5CC[C@]43C)[C@@H]2C1 | Not toxic
CC1(C)CC[C@]2(C(=O)O)[C@H](O)C[C@]3(C)C(=CC[C@@H]4[C@@]5(C)CC[C@H](O[C@@H]6OC[C@H](O)[C@H](O)[C@H]6O[C@@H]6O[C@H](CO)[C@@H](O)[C@H](O)[C@H]6O)[C@@](C)(CO)[C@@H]5CC[C@]43C)[C@@H]2C1 | Not toxic
CC1(C)CC[C@]2(C(=O)O[C@@H]3O[C@H](CO)[C@@H](O)[C@H](O)[C@H]3O)[C@H](O)C[C@]3(C)C(=CC[C@@H]4[C@@]5(C)CC[C@H](O[C@@H]6OC[C@H](O)[C@H](O)[C@H]6O)[C@@](C)(CO)[C@@H]5CC[C@]43C)[C@@H]2C1 | Not toxic
C[C@H]1[C@@H]2[C@H]3CC[C@@H]4[C@@]5(C)CC[C@H](O[C@@H]6OC[C@H](O)[C@H](O)[C@H]6O[C@@H]6O[C@H](CO)[C@@H](O)[C@H](O)[C@H]6O)C(C)(C)[C@@H]5CC[C@@]4(C)[C@]3(C)CC[C@@]23CC[C@]1(C)OC3=O | Not toxic
CC1(C)CC[C@]2(C(=O)O)[C@H](O)C[C@]3(C)C(=CC[C@@H]4[C@@]5(C)CC[C@H](O[C@@H]6OC[C@H](O)[C@H](O)[C@H]6O)[C@@](C)(CO)[C@@H]5CC[C@]43C)[C@@H]2C1 | Not toxic
C[C@@H]1O[C@@H](O[C@H]2[C@H](O)[C@@H](O)[C@H](OC[C@H]3O[C@@H](OC(=O)[C@]45CCC(C)(C)C[C@H]4C4=CC[C@@H]6[C@@]7(C)CC[C@H](O)[C@@](C)(CO)[C@@H]7CC[C@@]6(C)[C@]4(C)CC5)[C@H](O)[C@@H](O)[C@@H]3O)O[C@@H]2CO)[C@H](O)[C@H](O)[C@H]1O | Not toxic
C[C@@H]1O[C@@H](O[C@H]2[C@H](O)[C@@H](O)[C@H](OC[C@H]3O[C@@H](OC(=O)[C@]45CCC(C)(C)C[C@H]4C4=CC[C@@H]6[C@@]7(C)CC[C@H](O[C@@H]8OC[C@H](O)[C@H](O)[C@H]8O[C@@H]8O[C@H](CO)[C@@H](O)[C@H](O)[C@H]8O)[C@@](C)(CO)[C@@H]7CC[C@@]6(C)[C@]4(C)CC5)[C@H](O)[C@@H](O)[C@@H]3O)O[C@@H]2CO)[C@H](O)[C@H](O)[C@H]1O | Not toxic
CC1(C)CC[C@@]23CC[C@]4(C)[C@@](OC2=O)([C@@H]3C1)[C@H]1O[C@H]1[C@@H]1[C@@]2(C)CC[C@H](O[C@@H]3OC[C@H](O)[C@H](O)[C@H]3O[C@@H]3O[C@H](CO)[C@@H](O)[C@H](O)[C@H]3O)[C@@](C)(CO)[C@@H]2CC[C@]14C | Not toxic
C[C@@H]1O[C@@H](O[C@H]2[C@H](O)[C@@H](O)[C@H](OC[C@H]3O[C@@H](OC(=O)[C@]45CCC(C)(C)C[C@H]4C4=CC[C@@H]6[C@@]7(C)CC[C@H](O[C@@H]8OC[C@H](O)[C@H](O)[C@H]8O)[C@@](C)(CO)[C@@H]7CC[C@@]6(C)[C@]4(C)CC5)[C@H](O)[C@@H](O)[C@@H]3O)O[C@@H]2CO)[C@H](O)[C@H](O)[C@H]1O | Not toxic
CC1(C)CC[C@@]23C(=O)O[C@]4([C@@H]2C1)[C@H]1O[C@H]1[C@@H]1[C@@]2(C)CC[C@H](O[C@@H]5OC[C@H](O)[C@H](O)[C@H]5O)[C@@](C)(CO)[C@@H]2CC[C@@]1(C)[C@]4(C)C[C@H]3O | Not toxic
C[C@@H]1O[C@@H](O[C@H]2[C@H](O)[C@@H](O)[C@H](OC[C@H]3O[C@@H](OC(=O)[C@]45CCC(C)(C)C[C@H]4C4=CC[C@@H]6[C@@]7(C)CC[C@H](O[C@@H]8OC[C@H](O)[C@H](O)[C@H]8O)[C@@](C)(CO)[C@@H]7CC[C@@]6(C)[C@]4(C)C[C@H]5O)[C@H](O)[C@@H](O)[C@@H]3O)O[C@@H]2CO)[C@H](O)[C@H](O)[C@H]1O | Not toxic
C[C@H]1[C@@H]2C3CC[C@@H]4[C@@]5(C)CC[C@H](O[C@@H]6OC[C@H](O)[C@H](O)[C@H]6O[C@@H]6O[C@H](CO)[C@@H](O)[C@H](O)[C@H]6O)C(C)(C)[C@@H]5CC[C@@]4(C)[C@]3(C)CC[C@@]2(C(=O)O)CC[C@@]1(C)O (stereo partly drawn) | Not toxic
CC1(C)CC[C@]2(C(=O)O[C@@H]3O[C@H](CO[C@@H]4O[C@H](CO)[C@@H](O)[C@H](O)[C@H]4O)[C@@H](O)[C@H](O)[C@H]3O)[C@H](O)C[C@]3(C)C(=CC[C@@H]4[C@@]5(C)CC[C@H](O[C@@H]6OC[C@H](O)[C@H](O)[C@H]6O)[C@@](C)(CO)[C@@H]5CC[C@]43C)[C@@H]2C1 | Not toxic
C[C@@H]1O[C@@H](O[C@H]2[C@H](O)[C@@H](O)[C@H](OC[C@H]3O[C@@H](OC(=O)[C@]45CCC(C)(C)C[C@H]4C4=CC[C@@H]6[C@@]7(C)CC[C@H](O[C@@H]8OC[C@H](O)[C@H](O)[C@H]8O[C@@H]8O[C@H](CO)[C@@H](O)[C@H](O)[C@H]8O)C(C)(C)[C@@H]7CC[C@@]6(C)[C@]4(C)CC5)[C@H](O)[C@@H](O)[C@@H]3O)O[C@@H]2CO)[C@H](O)[C@H](O)[C@H]1O | Not toxic

tested on: HL-60; assay: Cytotoxicity against human HL60 cells after 72 hrs by MTT assay; type: functional, cell-based; details: HL-60, 72 h; method in brief: as §1

SMILES | IC50
CC1(C)CC[C@]2(C(=O)O)[C@H](O)C[C@]3(C)C(=CC[C@@H]4[C@@]5(C)CC[C@H](O[C@@H]6OC[C@H](O)[C@H](O)[C@H]6O[C@@H]6O[C@H](CO)[C@@H](O)[C@H](O)[C@H]6O)C(C)(C)[C@@H]5CC[C@]43C)[C@@H]2C1 | 11.8 µg/mL (≈ 15.4 µM)
CC1(C)CC[C@]2(C(=O)O)CC[C@]3(C)C(=CC[C@@H]4[C@@]5(C)CC[C@H](O[C@@H]6OC[C@H](O)[C@H](O)[C@H]6O[C@@H]6O[C@H](CO)[C@@H](O)[C@H](O)[C@H]6O)C(C)(C)[C@@H]5CC[C@]43C)[C@@H]2C1 | 10.8 µg/mL (≈ 14.4 µM)
CC1(C)CC[C@]2(C(=O)O)CC[C@]3(C)C(=CC[C@@H]4[C@@]5(C)CC[C@H](O[C@@H]6OC[C@H](O)[C@H](O)[C@H]6O)C(C)(CO)[C@@H]5CC[C@]43C)[C@@H]2C1 (stereo partly drawn) | 12.5 µg/mL (≈ 20.7 µM)
CC1(C)CC[C@]2(C(=O)O)CC[C@]3(C)C(=CC[C@@H]4[C@@]5(C)CC[C@H](O[C@@H]6OC[C@H](O)[C@H](O)[C@H]6O)C(C)(C)[C@@H]5CC[C@]43C)[C@@H]2C1 | 3.4 µg/mL (≈ 5.77 µM)
CC1(C)CC[C@]2(C(=O)O)CC[C@]3(C)C(=CC[C@@H]4[C@@]5(C)CC[C@H](O[C@@H]6OC[C@H](O)[C@H](O)[C@H]6O[C@@H]6O[C@H](CO)[C@@H](O)[C@H](O)[C@H]6O)[C@@](C)(CO)[C@@H]5CC[C@]43C)[C@@H]2C1 | 15.9 µg/mL (≈ 20.7 µM)
CC1(C)CC[C@]2(C(=O)O)[C@H](O)C[C@]3(C)C(=CC[C@@H]4[C@@]5(C)CC[C@H](O[C@@H]6OC[C@H](O)[C@H](O)[C@H]6O)C(C)(C)[C@@H]5CC[C@]43C)[C@@H]2C1 | 5.6 µg/mL (≈ 9.26 µM)
CC1(C)CC[C@]2(C(=O)O)CC[C@]3(C)C(=CC[C@@H]4[C@@]5(C)CC[C@H](O[C@@H]6OC[C@H](O)[C@H](O)[C@H]6O)[C@@](C)(C=O)[C@@H]5CC[C@]43C)[C@@H]2C1 | 4.8 µg/mL (≈ 7.96 µM)
COc1cc([C@@H]2c3cc4c(cc3[C@@H](O[C@@H]3O[C@@H]5CO[C@@H](C)O[C@H]5[C@H](O)[C@H]3O)[C@H]3COC(=O)[C@H]23)OCO4)cc(OC)c1O [ETOPOSIDE] | 0.26 µg/mL (≈ 0.442 µM)
